# Screening data as filed in PubChem.
# Shown are actives, neighbours in structure and some others; about 2.1% of the full set was active somewhere.
# zVAD death inh – inhibitors of zVAD-triggered necroptosis, primary screen, L929 cells | hit rate 0.38% among 220,000 | AID 1377, 2008 | L929 zVAD necroptosis rescue, ATP luminescence, 24 h; with zVAD 60 µM | viability rescue, % at 10 µM;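 active means activation, scaled between plate controls, above about 75%, limit read from the data; inactive means activation under that limit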;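 further: 0% = zVAD with DMSO and 100% = DMSO alone without zVAD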
# STAT3 blocker – IL-6 driven STAT3 reporter inhibitors, primary screen, U3A cells, luciferase, luminescence, MLSCN library. inhibition, % at 5.5 µM. hit rate 0.89% among 190,000. IL-6 STAT3-luciferase reporter; host cell line lacks STAT1. AID 862, 2007;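 active means inhibition above the mean inhibition across all screened compounds plus 3 SD, cut at about 44% in these data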;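 further: 0% = DMSO only wells and 100% = 100 µM nifuroxazide control wells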
# STAT1 inh-1 – STAT1 signaling inhibitors, primary screen, cell-based, HTS, luciferase reporter; NIH 3T3 STAT1-luciferase reporter, IFN-gamma, luminescence; inhibition, % at 5.5 µM; hit rate 0.35% among 200,000;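 active means inhibition above a set limit, the mean inhibition across all tested compounds plus 3 SD, cut at about 34% in these data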;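 further: 0% = IFN-gamma with DMSO and 100% = IFN-gamma with 300 µM nifuroxazide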
# TNF death inh – inhibitors of TNF-alpha triggered necroptosis, primary screen, cell-based, Jurkat FADD-/-, single concentration | Jurkat FADD-/- TNF necroptosis rescue, ATP luminescence, 24 h; 0 = TNF only, 100 = no-TNF cells | activation (protection from cell death), % at 10 µM | hit rate 0.068% among 220,000 | AID 463075, 2010;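 active means activation, meaning protection from cell death, of at least 50% relative to plate controls; inactive means activation below 50%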;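 further: necroptosis triggered by 40 ng/mL TNF-alpha added together with compound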
# STAT3 act – IL-6 driven STAT3 reporter potentiators, primary screen, U3A cells, luciferase, luminescence, MLSCN library; IL-6 STAT3-luciferase reporter; 100% = signal with IL-6 EC80 alone; activation (% of control), % at 5.6 µM; hit rate 0.91% among 190,000; AID 871, 2007;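 active means activation above the screen-wide mean of compound activation plus 3 SD, cut at about 130% in these data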;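 further: 0% = background luminescence of wells with medium and substrate only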
#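 system = STAT3-luciferase reporter U3A cells | reagent = IL-6 stimulus at 33 ng/mL final | timing = 1 h compound pre-exposure, 6 h IL-6 stimulation, 37 °C | measured by = luminescence | evaluation = % activation versus median of IL-6-stimulated wells | control set = IL-6-only wells as 100% reference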
# STAT1 inh-2 – STAT1 signaling inhibitors, confirmation, cell-based, HTS, luciferase reporter. shares compounds with STAT1 inh-1. NIH 3T3 STAT1-luciferase reporter, IFN-gamma, luminescence. inhibition, % at 5.5 µM. hit rate 55% among 200;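 active means triplicate mean inhibition exceeding the hit cutoff computed for the primary STAT1 screen, cut at about 35% in these data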;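 further: 0% = DMSO with IFN-gamma and 100% = 300 µM nifuroxazide with IFN-gamma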
# NFkB inh STAT1ct – NF-kB reporter inhibitors, TNF-alpha stimulated, counter-screen for STAT1 inhibitor project, cell-based, HEK293T, luciferase luminescence; TNF-alpha induced; inhibition, % at 5.7 µM; shares compounds with STAT1 inh-1; hit rate 30% among 200;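 active means inhibition above the mean of solvent-only control wells plus 3 SD of those wells, cut at about 15% in these data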;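 further: 0% = DMSO with TNF-alpha and 100% = MG-132 control with TNF-alpha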
# STAT3 inh STAT1c – STAT3 reporter inhibition by STAT1 hits, counter-screen for STAT1 inhibitor project, U3A cells, luciferase, luminescence, triplicate; inhibition, % at 5.7 µM; AID 1310, 2008; shares compounds with STAT1 inh-1; IL-6 STAT3 luciferase reporter; cells lacking STAT1; hit rate 20% among 200;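 active means inhibition above the mean of solvent-only control wells plus 3 SD, set per campaign, cut at about 25% in these data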;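 further: 0% = IL-6 plus DMSO and 100% = IL-6 plus nifuroxazide control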
# Numbers without * were called inactive; / = not tested or not shown.
SMILES,zVAD death inh,STAT3 blocker,STAT1 inh-1,TNF death inh,STAT3 act,STAT1 inh-2,NFkB inh STAT1ct,STAT3 inh STAT1c
N#CC(C#N)=C(Nc1ccc(F)cc1)SCc1cccc(Br)c1,2,33,39*,-2,72,52*,16*,43*
CN(C)Cc1nc2ccccc2c(=O)n1Cc1nc(C(C)(C)C)cs1,0,22,53*,-4,89,30,2,7
O=C(CSc1cccc2cccnc12)N/N=C/c1ccc(F)cc1,2,/,/,-1,/,/,/,/
COc1ccc(C(=O)/C(C#N)=N/Nc2cccc([N+](=O)[O-])c2)cc1,-3,24,44*,-8,82,21,6,2
COc1ccc(-n2c(SCc3ccccn3)nc3c(c2=O)SCC3)cc1OC,0,5,40*,-1,107,30,-2,-24
CCC(C)(C)n1nnnc1C(c1cc2cccc(C)c2[nH]c1=O)N1CCCC1 (centres undefined),1,2,2,0,102,/,/,/
COc1ccccc1-c1cc(C(F)(F)F)nc(S(=O)(=O)CCCC(=O)Nc2cccnc2Cl)n1,-1,8,43*,-13,96,41*,-7,4
Fc1ccc(-c2cnn3c(-c4cccs4)ccnc23)cc1,1,26,35*,2,85,-89,22*,-53
CCOc1cc(-c2noc(N)c2C#N)cc(OCC)c1OCC,0,14,40*,-1,91,42*,0,10
COc1ccc(CCNC(=O)Cn2c(=O)n(-c3ccc(F)cc3F)c(=O)c3sccc32)cc1OC,1,8,40*,-1,95,31,7,12
Cc1ccc(-c2csc3ncnc(Sc4nnc(CN5CCCCCC5=O)o4)c23)cc1,68,27,44*,-11,81,56*,12,21
O=C(CSc1nc2c(c(=O)n1-c1ccccc1)SCC2)N1CCN(c2ccccc2)CC1,0,14,45*,-1,89,53*,16*,16
Oc1ccc(Oc2ccc3c(C(F)(F)F)cc(C(F)(F)F)nc3n2)cc1,1,20,62*,-10,85,54*,23*,14
Cc1cccc2cc(CN(CC3CCCO3)C(=O)c3cnccn3)c(=O)[nH]c12 (centres undefined),0,2,4,1,102,/,/,/
CC(=O)Nc1c(C(=O)O)[nH]c2ccccc12,0,-20,-1,-2,120,/,/,/
CCOc1ccc(S(=O)(=O)Nc2cccc(C)c2)c2cccnc12,0,11,37*,0,96,25,-2,7
COc1ccc(-c2cc(C(F)(F)F)nc(S(=O)(=O)CCCC(=O)Nc3cc(C)on3)n2)cc1OC,51,8,51*,-14,100,46*,5,-63
COc1ccc(CNC(=O)CS(=O)Cc2nc(-c3ccccc3C)oc2C)cc1 (centres undefined),2,5,-2,0,103,/,/,/
COc1ccc(/C=N/Nc2ccc(C(=O)O)cc2)cc1Br,6,42,61*,-1,66,-56,49*,-137
CC(C)NC(=O)C(=O)c1cn(C)c2ccccc12,4,10,-5,0,96,/,/,/
Cc1cc(C(=O)COC(=O)CNC(=O)c2ccccc2)c(C)n1CC1CCCO1 (centres undefined),1,28,37*,0,79,-49,-3,-15
CCCNC(=O)c1ccccc1NC(=O)C1COc2ccccc2O1 (centres undefined),0,13,1,2,93,/,/,/
C=CCOC(=O)C1=C[C@@H](c2cn(C(C)=O)c3ccccc23)C[C@@H](OCCCCO)O1,1,/,34,0,/,11,-5,-68
CCOC(=O)c1sc(N(Cc2ccccc2)C(=O)COC(=O)c2ccc(O)cc2)nc1C,1,5,58*,3,99,59*,57*,8
N#CC1=C(N)NC(SCc2ccccc2)=C(C#N)C12CCCC2,/,5,10,-5,99,/,/,/
SMILES,zVAD death inh,STAT3 blocker,STAT1 inh-1,TNF death inh,STAT3 act,STAT1 inh-2,NFkB inh STAT1ct,STAT3 inh STAT1c
COc1ccc(Nc2nc(N3CCCC3)c3ccccc3n2)cc1,2,22,14,-14,85,/,/,/
CCC(=O)NC(=S)Nc1ccc(NC(=S)NC(=O)c2ccccc2)cc1,0,16,83*,-5,91,53*,38*,11
CCCC(=O)Nc1cccc(-c2nc3ccccc3c(=O)o2)c1,2,25,37*,0,82,16,5,7
CCC(=O)n1nc(-c2cccnc2)nc1NCc1ccc(OC)cc1,1,2,-2,0,102,/,/,/
Cc1cccc(/C=N/n2c(-c3cc(-c4ccccc4)n[nH]3)n[nH]c2=S)c1,3,-1,1,-1,104,/,/,/
O=C(O)c1cc([N+](=O)[O-])ccc1NCc1ccccc1,2,4,2,1,101,/,/,/
CCCCNc1nc2c(c(=O)n(C)c(=O)n2C)n1CCC,-1,/,/,0,/,/,/,/
CCc1ccc(OC)c(S(=O)(=O)NCCOc2ccccc2)c1,0,2,8,-2,101,/,/,/
COc1cc(/C=N/NC(N)=O)ccc1OCC(=O)Nc1cc(C)c(C)cc1Br,4,2,-5,0,101,/,/,/
O=C(Nc1ccccc1C(=O)O)c1ccc(Br)c(S(=O)(=O)NCc2ccccc2)c1,2,7,51*,1,99,29,5,3
Cc1ccc(-c2cc(C(F)F)nc(S(C)(=O)=O)n2)cc1,4,12,33,-18,94,29,-25,-7
CN1CCN(Cc2nc3ccccc3c(=O)n2Cc2nc(-c3ccccc3F)cs2)CC1,4,-2,50*,3,98,51*,6,-9
O=C(Nc1ccc2c(c1)OCCO2)N1CCN(c2ccc(F)cc2)CC1,0,30,1,-2,82,/,/,/
Cc1cc(N/C=C/C(=O)c2cccs2)ccc1F,5,-14,-26,-2,119,/,/,/
CCCN(C(=O)CN1C(=O)NC2(CCCCCC2)C1=O)C1CCS(=O)(=O)C1 (centres undefined),1,-5,-3,0,106,/,/,/
